Experimental data: paper PMC7993319 (Clinical and Translational Science, 2020)
Read-outs that look alike come from different tables or passages of the source.

Tests used:
[1] = system: NSCLC; conditions: cited from earlier work
[2] = co‐administration of CYP3A‐inducing rifampin; cited from earlier work
[3] = type: in vivo, human (patients with ALK‐positive NSCLC); conditions: for Crizotinib Cmin,ss: enrolled patient; for AUC(0-t): human, oral, Crizotinib AUC0–12, enrolled patient
Method in brief: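 Patients on standard oral ALK inhibitor (250 mg b.i.d., ≥14 days) with trough <310 ng/mL got oral CYP3A inhibitor 150 mg q.d. from day 2 for 14 days. Plasma sampled predose and 0.5–12 h (11 points) on days 1 and 15, plus trough on day 8. LC-MS/MS with ether extraction, isotope-labelled internal standard, 1–5,000 ng/mL. AUC0–12 by noncompartmental analysis.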

[4] = Safety monitoring in the trial; type: in vivo, human (patient with ALK‐positive NSCLC)
Method in brief: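 Safety was monitored by physical examination and laboratory tests on days 1 and 15, with safety visits on days 8 and 29. Triplicate 12-lead recordings were taken predose on day 1 (before the oral CYP3A inhibitor, 150 mg q.d. from day 2) and on days 8 and 15 of co-treatment with the ALK inhibitor. QT was corrected by Fridericia.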

[5] = cited from earlier work
[6] = system: ALK; conditions: lactam metabolite, two diastereoisomers; cited from earlier work

C[C@@H](Oc1cc(-c2cnn(C3CCNCC3)c2)cnc1N)c1c(Cl)ccc(F)c1Cl [crizotinib]
Hazard ratio (progression-free survival model) ([1]; lowest quartile vs. the combined upper three quartiles, 90% confidence interval: 1.62–6.36): 3.2 | ORR ([1]; quartile with the highest Cmin,ss): 60–75% | ORR ([1]; quartile with the lowest Cmin,ss (< 310 ng/mL)): 24–47% | Decrease of crizotinib AUC [2]: 72% | Mean crizotinib Cmin,ss at screening ([3]; 7 screened patients, oral crizotinib 250 mg b.i.d., steady state, plasma): 279 ± 77 ng/mL | AUC0–12 ratio ([3]; crizotinib with cobicistat (14 days) vs baseline): 1.78 | Crizotinib Cmin,ss ([3]; day 1, before cobicistat, crizotinib 250 mg b.i.d.): 158 ng/mL | Crizotinib Cmin,ss ([3]; day 8, with oral cobicistat 150 mg q.d.): 308 ng/mL | AUC(0-t) ([3]; plasma, after 14 days of cobicistat treatment): 3920 ng·h/mL | AUC(0-t) ([3]; plasma, baseline (before cobicistat), steady state): 2210 ng·h/mL | Underexposed patients (Cmin,ss < 310 ng/mL) ([3]; unselected NSCLC population screened (5 of 7 patients)): 71% | Increase of crizotinib AUC0–12 ([3]; with cobicistat for 14 days vs before cobicistat): 78% | QTcF ([4]; before cobicistat treatment, on crizotinib, triplicate ECG): 394 ms | Heart rate ([4]; day 1, before cobicistat, on crizotinib): 56 bpm

CC(C)c1nc(CN(C)C(=O)N[C@@H](CCN2CCOCC2)C(=O)N[C@H](CC[C@H](Cc2ccccc2)NC(=O)OCc2cncs2)Cc2ccccc2)cs1 [cobicistat]
QTcF ([4]; day 8 of cobicistat treatment, with crizotinib): 410 ms | Heart rate ([4]; day 15, crizotinib plus cobicistat): 54 bpm | QTcF ([4]; day 15 of cobicistat treatment, with crizotinib): 413 ms | Safety signals / adverse events ([4]; single patient, crizotinib 250 mg b.i.d. plus cobicistat 150 mg q.d. for 14 days): No safety signals occurred | Laboratory changes ([4]; single patient, crizotinib plus cobicistat): no significant laboratory changes except a grade I increase in transaminases

CCc1cc2c(cc1N1CCC(N3CCOCC3)CC1)C(C)(C)c1[nH]c3cc(C#N)ccc3c1C2=O [alectinib]
Increase of combined AUC of alectinib and the M4 metabolite ([5]; administration of the CYP3A inhibitor posaconazole): 36% | CYP3A contribution to clearance ([5]; alectinib): 40–50%

CCc1cc2c(cc1N1CCC(NCCO)CC1)C(C)(C)c1[nH]c3cc(C#N)ccc3c1C2=O [M4]
Activity of metabolite relative to alectinib [5]: equipotently active

C[C@@H](Oc1cc(-c2cnn(C3CCNC(=O)C3)c2)cnc1N)c1c(Cl)ccc(F)c1Cl (some centres unmarked) [PF‐06260182]
ALK‐inhibiting activity [6]: 4–8%
